What was measured:
[1] = tested on: Plasmodium falciparum; experiment: Antimalarial activity against Plasmodium falciparum 3D7 after 48 hrs by LDH colorimetric assay; assay type: functional, organism-based; details: 3D7, 48 h
Procedure, shortened: (§1)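 Parasite survival after drug exposure read by pLDH colorimetric enzyme assay; APAD co-factor, formazan absorbance at 620 nm. Samples prepared in parasite culture medium in 96-well plates. Survival per well relative to drug-free control wells. IC50 from fitted sigmoidal dose-response curves.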

[2] = tested on: Plasmodium falciparum; experiment: Resistance index, ratio of IC50 for Plasmodium falciparum W2 to IC50 for Plasmodium falciparum 3D7; assay type: functional
Procedure, shortened: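 P. falciparum 3D7 and W2 cultures were exposed to test samples prepared in parasite culture medium. Survival was read by a pLDH colorimetric assay using APAD as cofactor, with formazan absorbance at 620 nm and percentage survival set against drug-free wells. IC50 for each strain came from fitted sigmoidal dose-response curves, and the ratio is IC50 W2 / IC50 3D7.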

[3] = Cytotoxicity against human WI38 cells after 48 hrs by SRB assay; assay type: cell-based; details: WI-38, 48 h
Procedure, shortened: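 WI-38 normal human fetal lung fibroblasts, passages 21–50, seeded at 10 000 cells/well and incubated 24 h. Compounds dissolved in DMSO, diluted in medium to five concentrations, then exposed 48 h. Untreated cells as control, medium-only blank, parthenolide as standard. Cells TCA-fixed and stained with sulforhodamine B (NCI protocol). IC50 by non-linear regression.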

[4] = Selectivity index, ratio of IC50 for human WI38 cells to IC50 for Plasmodium falciparum 3D7; assay type: toxicity, cell-based, WI-38; details: read-out: Ratio IC50
Procedure, shortened: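 Selectivity index calculated as IC50 on WI-38 fibroblasts (48 h SRB) divided by IC50 on P. falciparum 3D7 (pLDH assay).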

[5] = tested on: Plasmodium falciparum; experiment: Antimalarial activity against Plasmodium falciparum W2 after 48 hrs by LDH colorimetric assay; assay type: functional, organism-based; details: W2, 48 h; procedure, shortened: as §1
[6] = tested on: Plasmodium falciparum; experiment: Ratio of chloroquine IC50 to compound IC50 for Plasmodium falciparum W2 after 48 hrs by LDH colorimetric assay; assay type: functional

SMILES | IC50 [1] [µM] | Ratio IC50 [2] | IC50 [3] [µM] | selectivity ratio [4] | IC50 [5] [µM] | Ratio IC50 [6]
Cc1ccc(C(=O)/C=C/c2ccc(C(=O)NCCCN(C)CCCNc3ccnc4cc(Cl)ccc34)cc2)o1 | 0.09 | 2.4 | 5.3 | 58 | 0.22 | 
Cc1ccc(C(=O)/C=C/c2ccc(C(=O)NCCOCCOCCNc3ccnc4cc(Cl)ccc34)cc2)o1 | 0.26 | 1.1 | 10.2 | 40 | 0.27 | 
Cc1ccc(C(=O)/C=C/c2ccc(C(=O)NCCCCNc3ccnc4cc(Cl)ccc34)cc2)o1 | 0.05 | 2.1 | 39 | 819 | 0.1 | 
CCCCNC(=O)c1ccc(/C=C/C(=O)c2ccc(C)o2)cc1 | 10 |  |  |  |  | 
Cc1ccc(C(=O)/C=C/c2ccc(C(=O)NC(C)CNc3ccnc4cc(Cl)ccc34)cc2)o1 (centres undefined) | 0.08 | 1.4 | 10 | 126 | 0.11 | 
Cc1ccc(C(=O)/C=C/c2ccc(C(=O)N3CCOCC3)cc2)o1 | > 30 |  |  |  |  | 
Cc1ccc(C(=O)/C=C/c2ccc(C(N)=O)cc2)o1 | 10 |  |  |  |  | 
Cc1ccc(C(=O)/C=C/c2ccc(C(=O)NCCNc3ccnc4cc(Cl)ccc34)cc2)o1 | 0.11 | 16.7 | 47.3 | 446 | 1.78 | 
Cc1ccc(C(=O)/C=C/c2ccc(C(=O)NCCCNc3ccnc4cc(Cl)ccc34)cc2)o1 | 0.07 | 3.4 | 74.5 | 1120 | 0.23 | 
C=C1C(=O)O[C@@H]2C3O[C@]3(C)CC/C=C(\C)CC[C@@H]12 (some centres undefined) |  |  | 16.4 |  |  | 
Cc1ccc(C(=O)/C=C/c2ccc(C(=O)O)cc2)o1 | 18.4 | 0.8 | > 100 |  | 14.2 | 
Cc1ccc(C(=O)/C=C/c2ccc(C(=O)N(C)CCCNc3ccnc4cc(Cl)ccc34)cc2)o1 | 0.37 | 1.2 | 18.6 | 50 | 0.46 | 
Cc1ccc(C(=O)/C=C/c2ccc(C(=O)NCCCCCCNc3ccnc4cc(Cl)ccc34)cc2)o1 | 0.05 | 1.5 | 19.5 | 435 | 0.07 | 2
Cc1ccc(C(=O)/C=C/c2ccc(C(=O)N3CCN(c4ccnc5cc(Cl)ccc45)CC3)cc2)o1 | 0.54 | 2.3 | 17.3 | 32 | 1.26 | 
